Tests used:
[1] = Inhibition of Leishmania mexicana squalene synthase
[2] = biological target: T1, Farnesyltransferase, putative (Trypanosoma cruzi (strain CL Brener), UniProt Q4CXF7); test: Inhibition of Trypanosoma cruzi squalene synthase
T1 sequence (Q4CXF7 whole entry): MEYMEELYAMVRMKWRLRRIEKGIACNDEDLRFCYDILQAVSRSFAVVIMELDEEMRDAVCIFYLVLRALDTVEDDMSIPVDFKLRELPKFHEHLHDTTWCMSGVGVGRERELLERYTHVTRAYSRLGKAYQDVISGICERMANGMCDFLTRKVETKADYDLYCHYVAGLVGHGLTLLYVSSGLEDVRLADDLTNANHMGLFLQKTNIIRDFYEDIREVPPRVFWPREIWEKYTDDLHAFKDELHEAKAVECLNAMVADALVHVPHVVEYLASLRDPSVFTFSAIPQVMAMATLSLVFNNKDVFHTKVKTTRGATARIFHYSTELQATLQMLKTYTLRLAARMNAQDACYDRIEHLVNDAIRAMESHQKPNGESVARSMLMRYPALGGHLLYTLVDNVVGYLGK

[3] = test system: Leishmania amazonensis; test: Inhibition of sterol biosynthesis in Leishmania mexicana amazonensis promastigotes assessed as reduction in exogenous cholesterol level at 1 uM after 96 hrs by gas-liquid chromatography; assay type: functional; set-up: scale not given: the % may be the effect or the level left
How it was run: (§1)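 L. mexicana promastigotes exposed to compound for 96 h. Total lipids extracted and neutral sterols separated from polar lipids by silicic acid column chromatography. Sterols analysed by TLC and by quantitative capillary gas-liquid chromatography with mass spectrometry. Composition expressed as mass % of free sterols, compared with untreated control.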

[4] = test system: Leishmania amazonensis; test: Inhibition of sterol biosynthesis in Leishmania mexicana amazonensis promastigotes assessed as reduction in endogenous episterol level at 3 uM after 96 hrs by gas-liquid chromatography; assay type: functional; set-up: scale not given: the % may be the effect or the level left; how it was run: as §1
[5] = test system: Leishmania amazonensis; test: Inhibition of sterol biosynthesis in Leishmania mexicana amazonensis promastigotes assessed as reduction in endogenous episterol level at 1 uM after 96 hrs by gas-liquid chromatography; assay type: functional; set-up: scale not given: the % may be the effect or the level left; how it was run: as §1
[6] = biological target: T2, Farnesyltransferase, putative (Leishmania major, UniProt Q4Q5W4); test: Inhibition of Leishmania major recombinant squalene synthase expressed in Escherichia coli by liquid scintillation counter
T2 sequence (Q4Q5W4 whole entry): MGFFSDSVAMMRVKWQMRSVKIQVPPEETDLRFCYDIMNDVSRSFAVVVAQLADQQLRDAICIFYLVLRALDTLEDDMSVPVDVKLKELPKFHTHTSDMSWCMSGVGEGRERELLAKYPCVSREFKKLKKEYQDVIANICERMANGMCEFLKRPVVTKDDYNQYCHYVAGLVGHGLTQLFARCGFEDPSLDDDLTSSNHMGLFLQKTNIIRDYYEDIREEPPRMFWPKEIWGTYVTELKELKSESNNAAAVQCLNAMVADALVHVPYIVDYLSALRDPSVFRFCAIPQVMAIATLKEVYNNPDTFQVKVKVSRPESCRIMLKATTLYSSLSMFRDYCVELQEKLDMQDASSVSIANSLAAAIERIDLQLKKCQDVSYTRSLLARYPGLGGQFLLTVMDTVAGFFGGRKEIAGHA
How it was run: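 Soluble E. coli extract expressing L. major SQS truncated by 16 N-terminal and 40 C-terminal residues. Buffer: 50 mM phosphate pH 7.4, 20 mM MgCl2, 5 mM CHAPS, 1% Tween 80, 10 mM DTT, BSA, 0.25 mM NADPH, and a glucose-6-phosphate/G6PDH regenerating system. Substrate 0.5 μM radiolabelled farnesyl pyrophosphate. Squalene band counted by scintillation. IC50 from hyperbolic plot of five concentrations in duplicate, usually run twice.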

[7] = test system: Leishmania amazonensis; test: Inhibition of sterol biosynthesis in Leishmania mexicana amazonensis promastigotes assessed as reduction in endogenous 5-dehydro episterol level at 1 uM after 96 hrs by gas-liquid chromatography; assay type: functional; set-up: scale not given: the % may be the effect or the level left; how it was run: as §1
[8] = test system: Leishmania amazonensis; test: Inhibition of sterol biosynthesis in Leishmania mexicana amazonensis promastigotes assessed as reduction in exogenous cholesterol level at 3 uM after 96 hrs by gas-liquid chromatography; assay type: functional; set-up: scale not given: the % may be the effect or the level left; how it was run: as §1
[9] = test system: Leishmania amazonensis; test: Inhibition of sterol biosynthesis in Leishmania mexicana amazonensis promastigotes assessed as reduction in endogenous 5-dehydro episterol level at 3 uM after 96 hrs by gas-liquid chromatography; assay type: functional; set-up: scale not given: the % may be the effect or the level left; how it was run: as §1

## OC1(c2ccc(-c3ccccc3)cc2)CN2CCC1CC2 (centres undefined)
[1]
  Ki: 12 nM
[2]
  Ki: 62 nM
[3]
  Activity: 17.5%
[4]
  Activity: 20.8%
[5]
  Activity: 16.8%
[6]
  IC50: 13 nM
[7]
  Activity: 65.7%
[8]
  Activity: 39.6%
[9]
  Activity: 39.6%

— ChEMBL document CHEMBL1137637, “Quinuclidine derivatives as potential antiparasitics” (Antimicrob Agents Chemother, 2007)
